According to ChEMBL document CHEMBL1147115 (2007):
In brackets after ≈: the same amount, converted by molar mass.

Assays:
Klebsiella pneumoniae [1] = experiment: Antimicrobial activity against ESBL producing Klebsiella pneumoniae 268 isolate infected thigh infection model ICR mouse; type: functional, Thigh muscle
Outline: (§1)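 Female ICR mice (~25 g) were made neutropenic with cyclophosphamide ip (150 and 100 mg/kg, days −4 and −1) and renally impaired with uranyl nitrate 5 mg/kg ip (day −3). Each thigh got 0.1 ml of 10^5 CFU/ml (or 10^7 for high inoculum) im 2 h pre-therapy. Human-simulated regimens were given sc, three mice per group, for 24 h. Efficacy was the log10 CFU/thigh change versus 0-h controls.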

Klebsiella pneumoniae [2] = experiment: Antimicrobial activity against ESBL producing Klebsiella pneumoniae 270 isolate infected thigh infection model ICR mouse; type: functional, Thigh muscle; outline: as §1
Klebsiella pneumoniae [3] = experiment: Antimicrobial activity against ESBL producing Klebsiella pneumoniae 260 isolate infected thigh infection model ICR mouse; type: functional, Thigh muscle; outline: as §1
Klebsiella pneumoniae [4] = experiment: Antimicrobial activity against ESBL producing Klebsiella pneumoniae 264 isolate infected thigh infection model ICR mouse; type: functional, Thigh muscle; outline: as §1
Escherichia coli [5] = experiment: Antimicrobial activity against ESBL producing Escherichia coli 311 isolate infected thigh infection model ICR mouse; type: functional, Thigh muscle; outline: as §1
Klebsiella pneumoniae [6] = experiment: Antimicrobial activity against ESBL producing Klebsiella pneumoniae 255 isolate infected thigh infection model ICR mouse; type: functional, Thigh muscle; outline: as §1
Klebsiella pneumoniae [7] = experiment: Antimicrobial activity against ESBL producing Klebsiella pneumoniae 254 isolate infected thigh infection model ICR mouse; type: functional, Thigh muscle; outline: as §1
Klebsiella pneumoniae [8] = experiment: Antimicrobial activity against ESBL producing Klebsiella pneumoniae 259 isolate infected thigh infection model ICR mouse; type: functional, Thigh muscle; outline: as §1
Klebsiella pneumoniae [9] = experiment: Antimicrobial activity against ESBL producing Klebsiella pneumoniae 263 isolate infected thigh infection model ICR mouse; type: functional, Thigh muscle; outline: as §1
Klebsiella pneumoniae [10] = experiment: Antimicrobial activity against ESBL producing Klebsiella pneumoniae 266 isolate infected thigh infection model ICR mouse; type: functional, Thigh muscle; outline: as §1
Klebsiella pneumoniae [11] = experiment: Antimicrobial activity against ESBL producing Klebsiella pneumoniae 257 isolate infected thigh infection model ICR mouse; type: functional, Thigh muscle; outline: as §1
Klebsiella pneumoniae [12] = experiment: Antimicrobial activity against ESBL producing Klebsiella pneumoniae 258 isolate infected thigh infection model ICR mouse; type: functional, Thigh muscle; outline: as §1
Klebsiella pneumoniae [13] = experiment: Antimicrobial activity against ESBL producing Klebsiella pneumoniae 262 isolate infected thigh infection model ICR mouse; type: functional, Thigh muscle; outline: as §1
Klebsiella pneumoniae [14] = experiment: Antimicrobial activity against ESBL producing Klebsiella pneumoniae 256 isolate infected thigh infection model ICR mouse; type: functional, Thigh muscle; outline: as §1
Klebsiella pneumoniae [15] = experiment: Antimicrobial activity against ESBL producing Klebsiella pneumoniae 261 isolate infected thigh infection model ICR mouse; type: functional, Thigh muscle; outline: as §1
Klebsiella pneumoniae [16] = experiment: Bacteriostasis activity against ESBL producing Klebsiella pneumonia 262 isolate at up to 1.5 ug/ml; type: functional
Klebsiella pneumoniae [17] = experiment: Activity against ESBL producing Klebsiella pneumonia 262 isolate at up to 4 ug/ml; type: functional
Klebsiella pneumoniae [18] = experiment: Antimicrobial activity against ESBL producing Klebsiella pneumoniae 230 isolate; type: functional
Escherichia coli [19] = experiment: Antimicrobial activity against ESBL producing Escherichia coli 130 isolate; type: functional
Escherichia coli [20] = experiment: Antimicrobial activity against Escherichia coli ATCC 25922 isolate; type: functional
Escherichia coli [21] = experiment: Antimicrobial activity against Escherichia coli 120 isolate; type: functional
Escherichia coli [22] = experiment: Antimicrobial activity against ESBL producing Escherichia coli 320 isolate; type: functional
Escherichia coli [23] = experiment: Antimicrobial activity against ESBL producing Escherichia coli 321 isolate; type: functional
Escherichia coli [24] = experiment: Antimicrobial activity against ESBL producing Escherichia coli 322 isolate; type: functional
Escherichia coli [25] = experiment: Antimicrobial activity against ESBL producing Escherichia coli 310 isolate; type: functional
Escherichia coli [26] = experiment: Antimicrobial activity against ESBL producing Escherichia coli 312 isolate; type: functional
Escherichia coli [27] = experiment: Antimicrobial activity against ESBL producing Escherichia coli 118 isolate; type: functional
Escherichia coli [28] = experiment: Antimicrobial activity against ESBL producing Escherichia coli 243 isolate; type: functional
Escherichia coli [29] = experiment: Antimicrobial activity against ESBL producing Escherichia coli 285 isolate; type: functional
Klebsiella pneumoniae [30] = experiment: Antimicrobial activity against ESBL producing Klebsiella pneumoniae 225 isolate; type: functional
Klebsiella pneumoniae [31] = experiment: Antimicrobial activity against ESBL producing Klebsiella pneumoniae 60 isolate; type: functional
Escherichia coli [32] = experiment: Antimicrobial activity against ESBL producing Escherichia coli 315 isolate; type: functional
Escherichia coli [33] = experiment: Antimicrobial activity against ESBL producing Escherichia coli 133 isolate; type: functional
Klebsiella pneumoniae [34] = experiment: Antimicrobial activity against ESBL producing Klebsiella pneumoniae 101 isolate; type: functional

Q: With `C[C@@H](O)[C@H]1C(=O)N2C(C(=O)O)=C(S[C@@H]3CN[C@H](C(=O)Nc4cccc(C(=O)O)c4)C3)[C@H](C)[C@H]12` as the compound, how does the “fT>MIC” value (Klebsiella pneumoniae [1]) read?
A: Its value is 47%.

Q: What about the “fT>MIC” value (Klebsiella pneumoniae [2]) of the same compound?
A: Its value is 40%.

Q: And the “fT>MIC” value (Klebsiella pneumoniae [3])?
A: Its value is 30%.

Q: And the “fT>MIC” value (Klebsiella pneumoniae [4])?
A: The value was 10%.

Q: And the “fT>MIC” value (Escherichia coli [5])?
A: The value was 10%.

Q: And the “fT>MIC” value (Klebsiella pneumoniae [6])?
A: The value was 20%.

Q: What about the “fT>MIC” value (Klebsiella pneumoniae [7]) of the same compound?
A: Its value is 0%.

Q: And the “fT>MIC” value (Klebsiella pneumoniae [8])?
A: The value was 0%.

Q: What about the “fT>MIC” value (Klebsiella pneumoniae [9]) of the same compound?
A: The value was 0%.

Q: And the “fT>MIC” value (Klebsiella pneumoniae [10])?
A: Its value is 0%.

Q: And the “fT>MIC” value (Klebsiella pneumoniae [11])?
A: The value was 0%.

Q: What about the “fT>MIC” value (Klebsiella pneumoniae [12]) of the same compound?
A: Its value is 0%.

Q: What about the “fT>MIC” value (Klebsiella pneumoniae [13]) of the same compound?
A: The value was 0%.

Q: What about the “fT>MIC” value (Klebsiella pneumoniae [14]) of the same compound?
A: The value was 0%.

Q: And the “fT>MIC” value (Klebsiella pneumoniae [15])?
A: Its value is 0%.

Q: What about the MIC (Klebsiella pneumoniae [16]) of the same compound?
A: Its MIC is 1.5 µg/mL (≈ 3.15 µM).

Q: And the MIC (Klebsiella pneumoniae [17])?
A: The MIC was 4 µg/mL (≈ 8.41 µM).

Q: What about the MIC (Klebsiella pneumoniae [18]) of the same compound?
A: The MIC was 0.094 µg/mL (≈ 0.198 µM).

Q: What about the MIC (Escherichia coli [19]) of the same compound?
A: Its MIC is 1 µg/mL (≈ 2.1 µM).

Q: What about the MIC (Escherichia coli [20]) of the same compound?
A: The MIC was 0.008 µg/mL (≈ 0.0168 µM).

Q: What about the MIC (Escherichia coli [21]) of the same compound?
A: Its MIC is 0.03 µg/mL (≈ 0.0631 µM).

Q: And the MIC (Escherichia coli [22])?
A: The MIC was 0.5 µg/mL (≈ 1.05 µM).

Q: What about the MIC (Escherichia coli [23]) of the same compound?
A: Its MIC is 0.012 µg/mL (≈ 0.0252 µM).

Q: What about the MIC (Escherichia coli [24]) of the same compound?
A: Its MIC is 0.012 µg/mL (≈ 0.0252 µM).

Q: What about the MIC (Escherichia coli [25]) of the same compound?
A: Its MIC is 0.064 µg/mL (≈ 0.135 µM).

Q: What about the MIC (Escherichia coli [26]) of the same compound?
A: The MIC was 0.19 µg/mL (≈ 0.4 µM).

Q: What about the MIC (Escherichia coli [27]) of the same compound?
A: Its MIC is 0.012 µg/mL (≈ 0.0252 µM).

Q: And the MIC (Escherichia coli [28])?
A: The MIC was 0.064 µg/mL (≈ 0.135 µM).

Q: What about the MIC (Escherichia coli [29]) of the same compound?
A: Its MIC is 0.023 µg/mL (≈ 0.0484 µM).

Q: What about the MIC (Klebsiella pneumoniae [30]) of the same compound?
A: The MIC was 0.016 µg/mL (≈ 0.0336 µM).

Q: What about the MIC (Klebsiella pneumoniae [31]) of the same compound?
A: The MIC was 0.012 µg/mL (≈ 0.0252 µM).

Q: And the MIC (Escherichia coli [32])?
A: The MIC was 0.032 µg/mL (≈ 0.0673 µM).

Q: And the MIC (Escherichia coli [33])?
A: Its MIC is 1.5 µg/mL (≈ 3.15 µM).

Q: And the MIC (Klebsiella pneumoniae [34])?
A: The MIC was 0.094 µg/mL (≈ 0.198 µM).
